Data on 16 molecules can be found in ChEMBL document CHEMBL1141413, “Cinnamacrins A-C, cinnafragrin D, and cytostatic metabolites with alpha-glucosidase inhibitory activity from Cinnamosma macrocarpa” (J Nat Prod, 2007).

The target of data set [1] is Maltase-glucoamylase (Homo sapiens) (UniProt O43451). Kind of data set: Inhibition of alpha-glucosidase in 1.20 mg/200 uL.
Data set [2] is described as follows: Cytotoxicity against E6SM cells. It counts as cell-based. Conditions: human, read-out: MIC. Put shortly:
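Microscopic scoring of E6SM cell cultures; minimal cytotoxic concentration is the concentration causing a detectable alteration of normal cell morphology.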

Data set [3] has as its system Human alphaherpesvirus 1. Briefly: Antiviral activity against HSV1 KOS. Conditions: Human alphaherpesvirus 1, KOS. It counts as functional. Put shortly:
(§1)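 Antiviral test in E6SM cell cultures; the minimum inhibitory concentration is the level that reduces virus-induced cytopathogenicity by 50%.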

For data set [4], the system named is Human alphaherpesvirus 1. Briefly: Antiviral activity against HSV1 TK KOS ACVr. Format: functional. The conditions noted are these: Human alphaherpesvirus 1, TK KOS ACVr. Put shortly:
as §1

The subject of data set [5] is Vesicular stomatitis virus. Briefly: Antiviral activity against VSV. Format: functional. Put shortly: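 Tested in both E6SM and HeLa cell cultures; the minimum inhibitory concentration is the level that reduces virus-induced cytopathogenicity by 50%.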
A further data set concerns Vaccinia virus. Briefly: Antiviral activity against vaccinia virus. Format: functional. The conditions noted are these: Orthopoxvirus vaccinia. Put shortly: as §1
For another data set, the system named is Human alphaherpesvirus 2. Kind of data set: Antiviral activity against HSV2 G. It counts as functional. Conditions: Human alphaherpesvirus 2, G. Put shortly: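 Virus-induced cytopathogenicity in E6SM cell cultures; value is the concentration needed to reduce cytopathogenicity by 50%.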
Data set [6] can be described thus: Cytotoxicity against HeLa cells. The conditions noted are these: human, read-out: MIC. Format: cell-based. Put shortly:
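HeLa cell cultures examined by microscopy; the minimal cytotoxic concentration is the level that causes a microscopically detectable alteration of normal cell morphology.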

Another data set relates to MOLT-4. Kind of data set: Cytostatic activity against human Molt4/C8 cells. It counts as functional, cell-based. Put shortly: (§2)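 Tumour cell proliferation assay; IC50 is the compound concentration that inhibits cell proliferation by 50%.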
The subject of another data set is Coxsackievirus B4. Kind of data set: Antiviral activity against CV B4. Format: functional. Conditions: Enterovirus B. Put shortly:
(§3)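 Antiviral test in HeLa cell cultures; the minimum inhibitory concentration is the level that reduces virus-induced cytopathogenicity by 50%.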

Data set [7] in a line: Cytostatic activity against mouse L1210/0 cells. Format: functional, cell-based. Put shortly: as §2
The test system of data set [8] is Respiratory syncytial virus. Briefly: Antiviral activity against RSV. Format: functional. The conditions noted are these: human respiratory syncytial virus. Put shortly:
as §3

The test system of another data set is CCRF-CEM. Kind of data set: Cytostatic activity against human CEM/0 cells. It counts as functional, cell-based. Put shortly:
as §2

≈ marks a conversion by molar mass, not a printed value. Calls of active or inactive are those of the source. No cut-off for these calls is given here.

Chain of Maltase-glucoamylase (Homo sapiens) (O43451 whole entry, looked up): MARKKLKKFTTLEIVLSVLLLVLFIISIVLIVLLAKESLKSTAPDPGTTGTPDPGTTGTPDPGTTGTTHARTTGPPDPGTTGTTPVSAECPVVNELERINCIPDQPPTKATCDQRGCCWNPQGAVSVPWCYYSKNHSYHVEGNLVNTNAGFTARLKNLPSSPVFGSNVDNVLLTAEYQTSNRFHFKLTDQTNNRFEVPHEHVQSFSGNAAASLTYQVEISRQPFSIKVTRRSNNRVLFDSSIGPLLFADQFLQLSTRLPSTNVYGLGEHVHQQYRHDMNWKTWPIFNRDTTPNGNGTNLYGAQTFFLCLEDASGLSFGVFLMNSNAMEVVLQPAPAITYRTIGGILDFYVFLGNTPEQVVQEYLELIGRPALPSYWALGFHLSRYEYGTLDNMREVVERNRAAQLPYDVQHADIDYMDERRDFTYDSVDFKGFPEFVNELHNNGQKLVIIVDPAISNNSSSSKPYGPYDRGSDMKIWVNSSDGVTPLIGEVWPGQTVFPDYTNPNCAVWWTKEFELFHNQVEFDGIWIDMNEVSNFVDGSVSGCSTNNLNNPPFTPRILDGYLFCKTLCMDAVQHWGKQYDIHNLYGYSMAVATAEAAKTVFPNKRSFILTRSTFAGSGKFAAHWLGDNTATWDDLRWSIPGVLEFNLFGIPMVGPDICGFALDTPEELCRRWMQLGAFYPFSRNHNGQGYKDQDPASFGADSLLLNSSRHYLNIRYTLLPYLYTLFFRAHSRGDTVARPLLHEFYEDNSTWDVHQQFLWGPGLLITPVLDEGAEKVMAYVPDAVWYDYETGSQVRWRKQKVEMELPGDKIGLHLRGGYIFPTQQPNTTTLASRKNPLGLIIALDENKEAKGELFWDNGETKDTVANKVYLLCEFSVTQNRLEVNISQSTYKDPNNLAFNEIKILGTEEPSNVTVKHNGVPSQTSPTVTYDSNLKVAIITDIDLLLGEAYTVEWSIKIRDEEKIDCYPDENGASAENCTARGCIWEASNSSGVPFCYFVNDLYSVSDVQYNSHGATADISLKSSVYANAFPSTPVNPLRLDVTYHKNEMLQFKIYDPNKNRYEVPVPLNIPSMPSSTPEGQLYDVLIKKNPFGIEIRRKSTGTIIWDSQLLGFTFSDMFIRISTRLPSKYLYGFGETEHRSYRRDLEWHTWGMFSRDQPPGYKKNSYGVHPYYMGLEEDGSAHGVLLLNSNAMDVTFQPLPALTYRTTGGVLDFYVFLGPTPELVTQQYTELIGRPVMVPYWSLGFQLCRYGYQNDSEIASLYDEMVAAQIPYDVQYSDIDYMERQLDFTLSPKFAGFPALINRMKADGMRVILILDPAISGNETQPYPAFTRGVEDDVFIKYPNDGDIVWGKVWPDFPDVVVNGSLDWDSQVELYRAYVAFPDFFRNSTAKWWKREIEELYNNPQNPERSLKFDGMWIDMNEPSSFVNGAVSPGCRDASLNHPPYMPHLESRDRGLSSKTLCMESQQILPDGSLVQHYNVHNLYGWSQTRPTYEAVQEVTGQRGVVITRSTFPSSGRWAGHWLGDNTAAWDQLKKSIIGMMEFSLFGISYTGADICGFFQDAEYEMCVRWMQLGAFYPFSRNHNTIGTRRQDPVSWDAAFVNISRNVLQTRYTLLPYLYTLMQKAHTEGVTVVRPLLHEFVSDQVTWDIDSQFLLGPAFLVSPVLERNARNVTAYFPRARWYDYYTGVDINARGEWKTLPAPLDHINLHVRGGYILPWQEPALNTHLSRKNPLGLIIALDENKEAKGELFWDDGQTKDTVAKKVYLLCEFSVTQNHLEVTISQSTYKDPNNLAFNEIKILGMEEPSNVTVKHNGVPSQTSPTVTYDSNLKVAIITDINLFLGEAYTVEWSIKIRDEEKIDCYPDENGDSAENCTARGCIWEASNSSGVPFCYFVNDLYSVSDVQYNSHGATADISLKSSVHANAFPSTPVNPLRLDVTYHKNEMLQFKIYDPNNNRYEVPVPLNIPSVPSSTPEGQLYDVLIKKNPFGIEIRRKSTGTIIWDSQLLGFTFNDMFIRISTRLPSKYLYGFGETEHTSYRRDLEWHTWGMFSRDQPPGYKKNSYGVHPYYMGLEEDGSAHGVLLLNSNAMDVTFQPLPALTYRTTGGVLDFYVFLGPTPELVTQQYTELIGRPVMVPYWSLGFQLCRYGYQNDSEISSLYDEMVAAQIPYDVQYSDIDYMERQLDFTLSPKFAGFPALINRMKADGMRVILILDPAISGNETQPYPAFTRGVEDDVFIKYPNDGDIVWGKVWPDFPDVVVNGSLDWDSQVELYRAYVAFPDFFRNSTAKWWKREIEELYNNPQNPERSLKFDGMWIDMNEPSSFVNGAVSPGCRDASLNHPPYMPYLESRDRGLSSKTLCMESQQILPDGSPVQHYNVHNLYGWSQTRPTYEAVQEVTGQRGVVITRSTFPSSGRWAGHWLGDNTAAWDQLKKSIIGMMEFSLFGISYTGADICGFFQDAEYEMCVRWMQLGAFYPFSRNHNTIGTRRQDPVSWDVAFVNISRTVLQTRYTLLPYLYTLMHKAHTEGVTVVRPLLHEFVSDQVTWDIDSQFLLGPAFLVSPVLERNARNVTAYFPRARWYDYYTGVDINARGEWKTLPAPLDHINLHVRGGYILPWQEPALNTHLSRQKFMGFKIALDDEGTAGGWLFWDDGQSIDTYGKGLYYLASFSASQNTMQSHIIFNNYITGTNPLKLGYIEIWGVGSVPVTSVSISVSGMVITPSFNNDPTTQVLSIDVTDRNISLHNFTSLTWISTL

As to `CC(=O)OC1=CC2=C(COC2=O)[C@@]2(C)CCCC(C)(C)[C@H]12`, the outcome in data set [1] was inactive.
For `CC(=O)O[C@@H]1C=C([C@@H]2O[C@@H]3O[C@H](O)C4=C[C@@H](OC(C)=O)[C@H]5C(C)(C)CCC[C@]5(C)[C@]43O2)[C@](O)(C=O)[C@@]2(C)CCCC(C)(C)[C@H]12`, the result in data set [1] was inactive.
Same read-out and setting: to `CC(=O)O[C@@H]1C=C2C3OC4OC5OC(O[C@@]24[C@@]2(C)CCCC(C)(C)[C@H]12)C1=C[C@@H](OC(C)=O)[C@H]2C(C)(C)CCC[C@]2(C)[C@]15O3` belongs “inactive”.
Regarding `CC(=O)O[C@@H]1[C@@H](O[C@H]2O[C@@H]3O[C@H](C4=C[C@@H](OC(C)=O)[C@H]5C(C)(C)CCC[C@]5(C)[C@@]4(O)C=O)O[C@@]34C2=C[C@@H](OC(C)=O)[C@H]2C(C)(C)CCC[C@@]24C)C2=C(C(=O)OC2)[C@@]2(C)CCCC(C)(C)[C@H]12`, the result in [1] was inactive.
Still for that read-out and setting: to `CC(=O)O[C@@H]1[C@H]([C@@H]2C3=C(C(=O)OC3)[C@@]3(C)CCCC(C)(C)[C@@H]3[C@@H]2OC(C)=O)C2=C(C(=O)OC2)[C@@]2(C)CCCC(C)(C)[C@H]12` belongs “inactive”; to `CC(C)=CCC/C(C)=C/CC/C(C)=C/CC[C@]1(C)CCc2cc(O)cc(C)c2O1`, “inactive”; to `CC1(C)CCC[C@]2(C)C3=C(C=C[C@@H]12)C(=O)OC3`, “inactive”.
On the same count and under the same terms, with `CC1(C)CCC[C@]2(C)[C@H](C=O)C(C=O)=CC[C@@H]12` the entry was “inactive”; with `CC1(C)CCC[C@]2(C)[C@H]3COC(=O)C3=CC[C@@H]12`, “inactive”.
On the same count and under the same terms, to `CC1=C(C(=O)O)C(=O)C2=C3[C@@](C)(CCC[C@]13C)CO2` belongs “inactive”.
Broadly, the inhibition is the change of the read-out against control, counted positive when it falls. The low end stands for a response near the control, the high end for a response far below the control. The molecule `COC1O[C@H]2O[C@H](C3=C[C@@H](OC(C)=O)[C@H]4C(C)(C)CCC[C@]4(C)[C@@]3(O)C=O)O[C@@]23C1=C[C@@H](OC(C)=O)[C@H]1C(C)(C)CCC[C@@]13C` (stereo partly drawn) came in with an inhibition in data set [1] of 26.5%.
The same measure, in the same setting: to `OC[C@H]1NC[C@H](O)[C@@H](O)[C@@H]1O` belongs 100%.
On to `Nc1nc2c(ncn2COCCO)c(=O)[nH]1` [ACYCLOVIR], for which the MCC in data set [2] is greater than 500000 nM. The MIC against Human alphaherpesvirus 1 [3] is 0.48 µM (≈ 0.108 µg/mL); against Human alphaherpesvirus 1 [4], 60 µM (≈ 13.5 µg/mL); in data set [5], greater than 500 µM; against Vaccinia virus, greater than 500 µM; in the data set with Human alphaherpesvirus 2, 0.48 µM (≈ 0.108 µg/mL).
Usually IC50 stands for the midpoint of a concentration-inhibition curve. On to `CC(=O)O[C@@H]1C=C(C2O[C@@H]3OC(O)C4=C[C@@H](OC(C)=O)[C@H]5C(C)(C)CCC[C@]5(C)[C@]43O2)[C@](O)(C=O)[C@@]2(C)CCCC(C)(C)[C@H]12` (stereo partly drawn) [CAPSICODENDRIN], for which the MCC was no less than 1030 nM in data set [2] and 5.16 µM in data set [6]. The MIC (against Human alphaherpesvirus 1 [3]; with Human alphaherpesvirus 1 [4]; in [5]; in the data set with Coxsackievirus B4; against Vaccinia virus; in data set [8]) was greater than 1.03 µM each time. Besides, the MIC against Human alphaherpesvirus 2 was greater than 1.03 µM. For the same molecule, the values for the IC50 (in the data set with MOLT-4; in data set [7]; in the data set on CCRF-CEM) were 940 nM, 1210 nM and 860 nM, respectively. This molecule also yielded an inhibition in data set [1] of 89.4%.
For the molecule `CC(=O)O[C@@H]1C=C(C=O)[C@](O)(C=O)[C@@]2(C)CCCC(C)(C)[C@H]12` [CINNAMODIAL], the results for the MCC in data set [2] and in [6] were no less than 2060 nM and 10.3 µM, respectively. Besides, the MIC (with Human alphaherpesvirus 1 [3]; in the data set on Human alphaherpesvirus 1 [4]; in data set [5]; in the data set with Coxsackievirus B4; against Vaccinia virus; in data set [8]) was greater than 2.06 µM each time. Moreover, in the data set on Human alphaherpesvirus 2, the MIC was greater than 2.06 µM. Further, the IC50 in the data set with MOLT-4 is 1510 nM; in [7], 580 nM; in the data set on CCRF-CEM, 1610 nM. The same molecule returned an inhibition in data set [1] of 78.2%.
With `NC(=O)c1ncn([C@@H]2O[C@H](CO)[C@@H](O)[C@H]2O)n1` [RIBAVIRIN], the MCC in data set [6] was greater than 500 µM. The results for the MIC (in data set [5]; in the data set on Coxsackievirus B4; in data set [8]) were 300 µM (≈ 73.3 µg/mL), greater than 500 µM and 60 µM (≈ 14.7 µg/mL), respectively.
